Measurements from ChEMBL document CHEMBL1671645, “Pharmacokinetics and absorption of posaconazole oral suspension under various gastric conditions in healthy volunteers” (Antimicrob Agents Chemother, 2009).

Assays:
Homo sapiens [1] = test: Toxicity in healthy human assessed as adverse events at 400 mg administered as single dose suspension 5 mins before consumption of high fat meal; assay type: organism-based; conditions: in vivo
Summary of the method: (§1)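 Healthy volunteers monitored for adverse events, vital signs, clinical laboratory values and 12-lead ECG. Adverse events tabulated by body system or organ class and severity and summarized by treatment across the crossover regimens.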

[2] = AUC in healthy human at 400 mg administered as single dose suspension coadministered with nutritional supplement and 4 mg loperamide as two 2 mg tablets; assay type: ADME, organism-based; conditions: plasma
Summary of the method: (§2)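 A three-way crossover in 13 healthy subjects gave one 400 mg oral suspension dose with a nutritional supplement, either alone, with metoclopramide 10 mg orally three times daily on the day before and the day of dosing, or with a single 4 mg dose of loperamide. Plasma was taken 0–168 h for LC-MS/MS. Analysis was noncompartmental.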

Homo sapiens [3] = test: Toxicity in healthy human assessed as fatigue at 400 mg administered as single dose suspension coadministered with nutritional supplement and 4 mg loperamide as two 2 mg tablets; assay type: organism-based; conditions: in vivo
Summary of the method: (§3)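 Three-way randomized crossover in 13 healthy volunteers with a 7- to 10-day washout. Each period was one 400-mg oral posaconazole suspension dose with a nutritional supplement. Metoclopramide 10 mg was given orally three times daily on the day before and the day of dosing; loperamide was a single 4 mg. Safety was assessed from adverse events, tabulated by body system and severity per treatment.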

[4] = Cmax in healthy human plasma at 400 mg administered as single dose suspension coadministered with nutritional supplement and 4 mg loperamide as two 2 mg tablets; assay type: ADME, organism-based; design: dose 400 mg; conditions: po
Summary of the method: (§4)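 Oral suspension (40 mg/ml) single dose with nutritional supplement plus loperamide 4 mg single dose, healthy volunteers, three-way crossover with 7–10-day washout. EDTA plasma drawn predose and 1–168 h postdose. LC-MS/MS assay (LLOQ 5.00 ng/ml). Noncompartmental parameters; Tmax reported as median (range).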

Homo sapiens [5] = test: Toxicity in healthy human assessed as adverse events at 400 mg administered as single dose suspension; assay type: organism-based; conditions: in vivo; summary of the method: as §1
Homo sapiens [6] = test: Toxicity in healthy human assessed as headache at 200 mg QID, po administered as suspension for 7 days; assay type: organism-based; conditions: in vivo, 168 h
Summary of the method: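 Healthy volunteers (n = 12) took oral posaconazole suspension (40 mg/ml) for 7 days in a four-way randomized crossover with a 14- to 21-day washout. Subjects stayed fasted throughout, with nonfat snacks up to 800 cal/day allowed. Where given, Boost was taken with each dose. Safety covered adverse events, vital signs, clinical labs and 12-lead ECG, with AEs tabulated by body system and severity per treatment.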

[7] = AUC in fasted healthy human at 400 mg administered as single dose suspension after 20 mins after consumption of high fat meal; assay type: ADME, organism-based; design: dose 400 mg; conditions: plasma
Summary of the method: (§5)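 In a crossover of 12 healthy subjects, each took a single 400 mg oral suspension dose 5 min before, midway through (about 10 min into a 20-min meal), or 20 min after a high-fat meal of about 50 g fat. Plasma was drawn 0–168 h and measured by LC-MS/MS. Parameters are noncompartmental, with AUC to the last measurable time.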

[8] = Cmax in fasted healthy human plasma at 400 mg BID, po administered as suspension for 7 days; assay type: ADME, organism-based; design: dose 400 mg, route oral
Summary of the method: (§6)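 Twelve healthy subjects took oral suspension for 7 days as 400 mg BID or 200 mg QID, either fasting or with a Boost-type nutritional supplement, in a crossover with 14–21 day washouts. Nonfat snacks of 800 cal/day or less were allowed. Plasma was sampled 0–168 h after the day-7 morning dose only and analysed by LC-MS/MS. AUC is AUC_τ, normalized to dose.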

Homo sapiens [9] = test: Toxicity in healthy human assessed as nausea at 400 mg administered as single dose suspension coadministered with nutritional supplement; assay type: organism-based; conditions: in vivo; summary of the method: as §3
[10] = AUC in fasted healthy human at 400 mg administered as single dose suspension 5 mins before consumption of high fat meal; assay type: ADME, organism-based; conditions: plasma; summary of the method: as §5
[11] = AUC in fasted healthy human at 400 mg administered as single dose suspension; assay type: ADME, organism-based; conditions: plasma
[12] = Tmax in healthy human at 400 mg administered as single dose suspension coadministered with nutritional supplement; assay type: ADME, organism-based; conditions: in vivo
Summary of the method: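 Single oral suspension dose with nutritional supplement, alone or with metoclopramide 10 mg orally three times daily on the day before and the day of dosing; three-way crossover, 7–10-day washout. EDTA plasma predose to 168 h, LC-MS/MS (LLOQ 5.00 ng/ml). t1/2 = ln(2)/K from terminal slope; Tmax median.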

[13] = Cmax in healthy human plasma at 400 mg administered as single dose suspension coadministered with nutritional supplement; assay type: ADME, organism-based; design: dose 400 mg; summary of the method: as §2
Homo sapiens [14] = test: Toxicity in healthy human assessed as adverse events at 400 mg BID, po administered as suspension for 7 days coadministered with nutritional supplement; assay type: organism-based; conditions: in vivo, 168 h; summary of the method: as §1
[15] = Cmax in fasted healthy human plasma at 400 mg administered as single dose suspension 5 mins before consumption of high fat meal; assay type: ADME, organism-based; design: dose 400 mg; summary of the method: as §5
[16] = Apparent volume of distribution in healthy human at 400 mg administered as single dose suspension coadministered with nutritional supplement and 4 mg loperamide as two 2 mg tablets; assay type: ADME, organism-based; conditions: in vivo, po, read-out: Vc/F; summary of the method: as §2
[17] = Apparent volume of distribution in fasted healthy human at 400 mg administered as single dose suspension 5 mins before consumption of high fat meal; assay type: ADME, organism-based; conditions: in vivo, read-out: Vc/F; summary of the method: as §5
[18] = Cmax in healthy human plasma at 200 mg QID, po administered as suspension for 7 days coadministered with nutritional supplement; assay type: ADME, organism-based; design: dose 200 mg, route oral; summary of the method: as §6
[19] = Tmax in fasted healthy human at 400 mg administered as single dose suspension coadministered with acidic carbonated beverage; assay type: ADME, organism-based; conditions: in vivo
Summary of the method: (§7)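 Single oral suspension dose in fasting healthy volunteers, alone, with 12 oz ginger ale, after esomeprazole 40 mg once each morning days −2 to 1, or both; four-way crossover, 7–10-day washout. EDTA plasma 0–168 h. LC-MS/MS (LLOQ 5.00 ng/ml). t1/2 = ln(2)/K from terminal log-linear regression; Tmax median.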

[20] = Tmax in fasted healthy human at 400 mg administered as single dose suspension; assay type: ADME, organism-based; conditions: in vivo; summary of the method: as §7
[21] = Half life in healthy human at 400 mg BID, po administered as suspension for 7 days coadministered with nutritional supplement; assay type: ADME, organism-based; conditions: in vivo
Summary of the method: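 Healthy volunteers given oral suspension (40 mg/ml) for 7 days, fasted or with nutritional supplement (Boost); four-way crossover, 14–21-day washout, nonfat snacks ≤800 cal/day allowed. On day 7 only the morning dose was given; plasma sampled predose to 168 h after it. LC-MS/MS (LLOQ 5.00 ng/ml). t1/2 = ln(2)/K from log-linear terminal slope; Tmax as median.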

Homo sapiens [22] = test: AUC in fasted healthy human at 400 mg BID, po administered as suspension for 7 days; assay type: ADME, organism-based, Plasma; conditions: in vivo, 168 h; summary of the method: as §6
[23] = Half life in fasted healthy human at 400 mg administered as single dose suspension; assay type: ADME, organism-based; conditions: in vivo; summary of the method: as §7
Homo sapiens [24] = test: Toxicity in healthy human assessed as dizziness at 400 mg administered as single dose suspension coadministered with nutritional supplement and 4 mg loperamide as two 2 mg tablets; assay type: organism-based; conditions: in vivo; summary of the method: as §3
[25] = Cmax in healthy human plasma at 400 mg BID, po administered as suspension for 7 days coadministered with nutritional supplement; assay type: ADME, organism-based; design: dose 400 mg, route oral; summary of the method: as §6
[26] = Cmax in fasted healthy human plasma at 200 mg QID, po administered as suspension for 7 days; assay type: ADME, organism-based; design: dose 200 mg, route oral; summary of the method: as §6
[27] = Tmax in healthy human at 400 mg administered as single dose suspension coadministered with nutritional supplement and 4 mg loperamide as two 2 mg tablets; assay type: ADME, organism-based; conditions: in vivo; summary of the method: as §4
[28] = Apparent total body clearance in fasted healthy human at 400 mg administered as single dose suspension; assay type: ADME, organism-based; conditions: in vivo

CC[C@@H]([C@H](C)O)n1ncn(-c2ccc(N3CCN(c4ccc(OC[C@@H]5CO[C@@](Cn6cncn6)(c6ccc(F)cc6F)C5)cc4)CC3)cc2)c1=O [POSACONAZOLE]
Activity (Homo sapiens [1]): 25%
AUC [2]: 10.4 µg·h/mL
Activity (Homo sapiens [3]): 15%
Cmax [4]: 0.294 µg/mL
Activity (Homo sapiens [5]): 25%
Activity (Homo sapiens [6]): 25%
AUC at 20 min [7]: 21 µg·h/mL
Cmax [8]: 0.982 µg/mL
Activity (Homo sapiens [9]): 23%
AUC at 5 min [10]: 10 µg·h/mL
AUC [11]: 5.6 µg·h/mL
Tmax [12]: 5.5 h
Cmax [13]: 0.303 µg/mL
Activity (Homo sapiens [14]): 75%
Cmax [15]: 0.274 µg/mL
Vd/F [16]: 1750 L
Vd/F [17]: 1900 L
Cmax [18]: 2.16 µg/mL
Tmax [19]: 4 h
Tmax [20]: 5 h
half-life [21]: 29.5 h
AUC (Homo sapiens [22]): 52.3 µg·h/mL
half-life [23]: 24.5 h
Activity (Homo sapiens [24]): 15%
Cmax [25]: 1.59 µg/mL
Cmax [26]: 2.3 µg/mL
Tmax [27]: 5 h
CL/F [28]: 1390 mL/min
